In ChEMBL document CHEMBL4431326, “Tumor Targeting with Novel 6-Substituted Pyrrolo [2,3-d] Pyrimidine Antifolates with Heteroatom Bridge Substitutions via Cellular Uptake by Folate Receptor α and the Proton-Coupled Folate Transporter and Inhibition of de Novo Purine Nucleotide Biosynthesis” (J Med Chem, 2016):
Calls of active or inactive are those of the source. The rule behind the calls is not given here.

Experiments:
[1] = molecular target: T1, Proton-coupled folate transporter (Homo sapiens) (UniProt Q96NT5); assay: Inhibition of [3H]MTX uptake at human PCFT expressed in Chinese hamster R2/PCFT4 cells at 10 uM and pH 6.8 measured after 5 mins; type: cell-based
T1 sequence (whole entry): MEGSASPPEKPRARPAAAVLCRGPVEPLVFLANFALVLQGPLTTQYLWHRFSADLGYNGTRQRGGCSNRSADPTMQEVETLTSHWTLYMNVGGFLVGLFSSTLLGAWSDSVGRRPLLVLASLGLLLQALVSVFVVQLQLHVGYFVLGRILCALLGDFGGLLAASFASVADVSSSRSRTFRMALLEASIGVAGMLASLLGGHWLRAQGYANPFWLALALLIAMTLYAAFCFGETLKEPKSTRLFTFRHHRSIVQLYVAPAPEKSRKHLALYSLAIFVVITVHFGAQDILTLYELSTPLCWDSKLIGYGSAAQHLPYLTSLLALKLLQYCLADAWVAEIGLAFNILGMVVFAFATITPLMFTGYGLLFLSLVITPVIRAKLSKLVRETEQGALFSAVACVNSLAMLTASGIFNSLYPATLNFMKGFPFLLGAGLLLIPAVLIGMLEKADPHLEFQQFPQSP

KB = assay: Antiproliferative activity against human KB cells expressing human RFC/FR-alpha/PCFT assessed as reduction in cell viability measured after 96 hrs by Cell-Titer Blue fluorescence analysis; type: functional, cell-based
IGROV-1 [2] = assay: Antitumor activity against human IGROV1 cells xenografted into folate-deficient diet fed SCID mouse assessed as tumor growth at 150 mg/kg, iv administered […] post 2 days of tumor implantation measured on day 20 relative to control; type: functional
How it was run: (§1)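 Female NCR SCID mice (11 weeks old, ~20 g) are fed a folate-deficient diet from 14 days before implant. IGROV1 fragments (30–60 mg) are trocar-implanted subcutaneously in both flanks, and mice are randomised at 5/group. Tail-vein dosing starts on day 2: 28 mg/kg/inj Q3dx5, or 96 or 150 mg/kg/inj Q3dx4. Vehicle is 5% ethanol, 1% Tween-80, 0.5% NaHCO3 in water at pH 6.5. Caliper tumor mass is (a×b²)/2, T/C is taken when controls reach 700–1200 mg, and weights are recorded daily.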

[3] = molecular target: T1, Proton-coupled folate transporter (Homo sapiens); assay: Inhibition of [3H]MTX uptake at human PCFT expressed in Chinese hamster R2/PCFT4 cells at 1 uM and pH 5.5 measured after 5 mins; type: cell-based
[4] = molecular target: Folate receptor beta (Homo sapiens) (UniProt P14207); assay: Displacement of [3H]folic acid from human FR-beta receptor expressed in Chinese hamster D4 cells measured after 15 mins relative to folic acid; type: cell-based
[5] = Cytotoxicity in PCFT-null Chinese hamster R2 cells assessed as reduction in cell viability measured after 96 hrs by Cell-Titer Blue fluorescence analysis; type: cell-based; settings: Cricetulus griseus, R2, 96 h
[6] = molecular target: Bifunctional purine biosynthesis protein ATIC (Homo sapiens) (UniProt P31939); assay: Inhibition of AICARFTase in human KB cells expressing RFC/FR-alpha/PCFT assessed as cell growth inhibition measured after 96 hrs in presence of 320 uM AICA by Cell-Titer Blue fluorescence analysis; type: cell-based
[7] = Toxicity in folate-deficient diet fed SCID mouse xenografted with human IGROV1 cells assessed as body weight loss at 28 mg/kg, iv administered […] post 2 days of tumor implantation measured after 48 hrs of last dosage; type: organism-based; settings: in vivo; how it was run: as §1
[8] = molecular target: T2, Trifunctional purine biosynthetic protein adenosine-3 (Homo sapiens, UniProt P22102); assay: Inhibition of recombinant N-terminal 6His-tagged human GARFTase assessed as formation of 5,8-dideazafolate from 10-formyl-5,8-dideazafolic acid measured at every 15 seconds over 20 min by spectrophotometric analysis
T2 sequence (P22102 whole entry): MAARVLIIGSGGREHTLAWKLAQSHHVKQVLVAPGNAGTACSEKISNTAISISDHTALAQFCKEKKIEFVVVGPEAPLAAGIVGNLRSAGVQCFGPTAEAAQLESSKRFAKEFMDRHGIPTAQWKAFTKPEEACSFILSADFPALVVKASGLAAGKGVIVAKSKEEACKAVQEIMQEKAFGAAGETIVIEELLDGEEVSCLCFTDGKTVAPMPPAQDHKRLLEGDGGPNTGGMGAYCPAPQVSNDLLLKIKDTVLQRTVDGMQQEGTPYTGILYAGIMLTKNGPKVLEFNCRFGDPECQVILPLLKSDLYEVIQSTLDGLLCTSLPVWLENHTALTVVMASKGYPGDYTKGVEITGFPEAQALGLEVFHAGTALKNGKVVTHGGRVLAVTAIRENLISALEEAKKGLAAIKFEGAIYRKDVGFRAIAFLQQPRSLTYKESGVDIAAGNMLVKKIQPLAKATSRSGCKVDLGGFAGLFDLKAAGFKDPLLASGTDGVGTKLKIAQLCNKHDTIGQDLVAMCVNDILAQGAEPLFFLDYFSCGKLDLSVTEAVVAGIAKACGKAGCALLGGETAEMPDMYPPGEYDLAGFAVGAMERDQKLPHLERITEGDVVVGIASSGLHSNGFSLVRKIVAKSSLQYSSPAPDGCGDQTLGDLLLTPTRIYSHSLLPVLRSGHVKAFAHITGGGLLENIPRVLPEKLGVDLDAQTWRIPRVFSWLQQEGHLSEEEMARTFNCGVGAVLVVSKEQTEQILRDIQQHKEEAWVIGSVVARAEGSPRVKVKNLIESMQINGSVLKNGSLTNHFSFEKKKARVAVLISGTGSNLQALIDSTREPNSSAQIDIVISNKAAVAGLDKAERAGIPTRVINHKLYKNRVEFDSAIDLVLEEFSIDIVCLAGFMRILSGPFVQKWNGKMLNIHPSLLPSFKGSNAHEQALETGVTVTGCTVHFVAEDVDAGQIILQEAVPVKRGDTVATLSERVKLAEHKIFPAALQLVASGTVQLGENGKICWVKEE

IGROV-1 [9] = assay: Antitumor activity against human IGROV1 cells xenografted into folate-deficient diet fed SCID mouse assessed as tumor growth delay at 150 mg/kg, iv administered […] post 2 days of tumor implantation; type: functional
How it was run: (§2)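 Female NCR SCID mice, 11 weeks, ~20 g, on folate-deficient or standard diet from 14 days pre-implant; bilateral s.c. IGROV1 fragments (30–60 mg); 5 mice/group; tail-vein dosing from day 2 (Q3d schedules) in 5% ethanol, 1% Tween-80, 0.5% NaHCO3, water, pH 6.5; caliper mass (a×b²)/2; T/C and T−C delay.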

[10] = Toxicity in folate-deficient diet fed SCID mouse xenografted with human IGROV1 cells assessed as body weight loss at 96 and 150 mg/kg, iv administered […] post 2 days of tumor implantation measured after 48 hrs of last dosage; type: organism-based; settings: in vivo; how it was run: as §1
IGROV-1 [11] = assay: Antitumor activity against human IGROV1 cells xenografted into standard diet fed SCID mouse assessed as tumor growth at 150 mg/kg, iv administered […] post 2 days of tumor implantation measured on day 20 relative to control; type: functional; how it was run: as §2
[12] = molecular target: GAR transformylase/AICAR transformylase (Homo sapiens) (UniProt P31939+P22102); assay: Inhibition of GARFTase/AICARFTase in human KB cells expressing RFC/FR-alpha/PCFT assessed as cell growth inhibition measured after 96 hrs in presence of 60 uM adenosine by Cell-Titer Blue fluorescence analysis; type: cell-based
GAR transformylase/AICAR transformylase (Homo sapiens), sequence (P31939 whole entry, looked up, one chain of several): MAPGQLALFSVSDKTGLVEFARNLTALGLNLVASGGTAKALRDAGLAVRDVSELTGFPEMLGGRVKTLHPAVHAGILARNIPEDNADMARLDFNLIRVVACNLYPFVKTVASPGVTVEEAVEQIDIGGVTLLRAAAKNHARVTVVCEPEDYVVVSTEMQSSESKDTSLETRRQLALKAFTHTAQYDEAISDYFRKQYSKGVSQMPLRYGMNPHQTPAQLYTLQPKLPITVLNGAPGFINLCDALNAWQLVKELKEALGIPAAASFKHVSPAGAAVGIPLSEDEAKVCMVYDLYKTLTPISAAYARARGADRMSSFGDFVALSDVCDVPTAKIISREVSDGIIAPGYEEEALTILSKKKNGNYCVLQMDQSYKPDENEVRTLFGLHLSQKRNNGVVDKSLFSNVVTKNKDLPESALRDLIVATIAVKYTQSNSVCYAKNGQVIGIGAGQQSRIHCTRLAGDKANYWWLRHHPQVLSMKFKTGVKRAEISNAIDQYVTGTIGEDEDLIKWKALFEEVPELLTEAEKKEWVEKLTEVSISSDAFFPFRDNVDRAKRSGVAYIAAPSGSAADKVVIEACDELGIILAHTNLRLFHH

Folate receptor beta (Homo sapiens), sequence (P14207 17-230 limits assumed): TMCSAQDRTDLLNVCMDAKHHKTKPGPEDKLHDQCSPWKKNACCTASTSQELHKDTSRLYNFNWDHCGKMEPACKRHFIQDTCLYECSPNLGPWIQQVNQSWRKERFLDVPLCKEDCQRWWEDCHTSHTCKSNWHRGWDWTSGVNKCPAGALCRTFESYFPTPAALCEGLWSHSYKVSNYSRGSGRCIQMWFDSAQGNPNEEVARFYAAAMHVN
Bifunctional purine biosynthesis protein ATIC (Homo sapiens), sequence (P31939 whole entry, looked up): as the sequence (P31939 whole entry, looked up, one chain of several) above

Q: For `Nc1nc2[nH]c(CCNc3ccc(C(=O)N[C@@H](CCC(=O)O)C(=O)O)cc3)cc2c(=O)[nH]1`, which inhibition [1] is on record?
A: 40 to 60%

Q: What about the IC50 (KB) of the same compound?
A: 0.32 nM

Q: What about the T/C (IGROV-1 [2]) of the same compound?
A: 12%

Q: And the inhibition [3]?
A: 30 to 60%

Q: What about the inhibition [4] of the same compound?
A: 60 to 110%

Q: And the IC50 [5]?
A: > 1000 nM

Q: And the inhibition [6]?
A: Active

Q: What about the Activity [7] of the same compound?
A: Non-Toxic

Q: And the Ki [8]?
A: 59 nM

Q: And the Time (IGROV-1 [9])?
A: 15 days

Q: And the Activity [10]?
A: Non-Toxic

Q: What about the T/C (IGROV-1 [11]) of the same compound?
A: 94%

Q: And the inhibition [12]?
A: inactive
